A short description of assay [1]: Her2 expression decrease, cell viability multiplex – SKBR3 breast tumor cells, AlphaScreen, ATP viability, primary screen (AID 461;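 active means Her2 level under about 52% in both replicate screens, with viability over 70% of control, limit read from the data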;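 on Her2 level: lower value means less Her2 protein in the cells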;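 on viability: percent of carrier control wells set as 100% viability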). Particulars: SKBR3 Her2 protein level, 18-24 h, measured here: SKBR3 viability, ATP luminescence, at 10 µM.
Assay [2] concerns the target Receptor tyrosine-protein kinase erbB-2 (Homo sapiens) (UniProt P04626). The assay is described as above. The following applies: 18-24 h, at 10 µM, stronger effect = lower value.
A short description of assay [3]: reduced viability of SK-BR-3 breast cancer cells – cell-based, 24 h, human, pilot screen (AID 572).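 Further: compound exposure lasted between 18 and 24 h rather than exactly 24 h; 100% = carrier-treated control wells.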 Particulars: SK-BR-3 viability, CellTiter-Glo luminescence, at 10 µM, stronger effect = lower value.
The nature of assay [4]: HUVEC growth inhibition – cell-based, human, primary screen (AID 575;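 active means viability at or below 30% in both replicate assays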;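 further: 100% = median of untreated cell wells with 0.1% DMSO on each plate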). Particulars: HUVEC proliferation, CellTiter-Glo luminescence, 72 h; at 10 µM; stronger effect = lower value. The method, boiled down:
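System – primary HUVEC, no more than 12 passages · Medium – Low-serum (2% FBS) EBM, supplemented · Times – 72 h exposure, 37 °C, 5% CO2, 30 min RT equilibration · Measured by – luminescent ATP assay · Read-out – % viability relative to median vehicle-well signal on each plate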
For orientation: ATP-based viability assays read luminescence as a measure of living cells.

Assay [5] in a line: H69AR cell proliferation blockers – human, duplicate replicates, primary screen (AID 580;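 active means viability at or under a set limit in both replicates, limit being median viability minus 3 SD, cut at about 48% in these data, passing the limit was not always enough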;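 further: 100% = mean luminescence of untreated wells and 0% = no signal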). The following applies: H69AR lung tumor cells viability, ATP luminescence, 72 h; at 10 µM; stronger effect = lower value.
Assay [6] in a line: MRP1 drug-resistance reversers in H69AR cells – cell-based, doxorubicin co-treatment, pilot screen (AID 601;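 active means viability loss from added drug above about 55%, and viability with drug at most 40%, in both replicates, limit read from the data, passing the limit was not always enough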). The following applies: CellTiter-Glo, 72 h, at 10 µM; for differential viability (reversal): stronger effect = higher value.
Assay [7] is described as follows: yeast transport mutant growth inhibition pilot in 384-well plates, post-Golgi transport modulator project (AID 636; in the data active means inhibition above about 31%). The following applies: absorbance 615 nm, about 18 h, stronger effect = higher value.
Assay [8] can be described thus: growth suppression of yeast trafficking mutant, preliminary HTS, modulators of trafficking downstream of Golgi apparatus project, 1536-format plate, OD 615 nm (AID 637; in the data active means inhibition above about 30%). The following applies: yeast transport mutant growth, absorbance 615 nm, 18 h; stronger effect = higher value.
Setting [9] is: H69AR cells + 2 uM doxorubicin, measured here: viability with 2 uM doxorubicin, stronger effect = lower value.
[10] abbreviates: H69AR cells, compound alone cytotoxicity.

Calls of active or inactive are those of the source.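 How the source made its calls, unless noted: active means viability at or below 10% of carrier control in both of two separate runs; inconclusive means viability at or below 10% in only one of the two runs; inactive means the rest.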

The term viability denotes a read-out of living cells in per cent, often relative to untreated cells. A word on the inhibition: it is the drop in the measured response relative to a control, in per cent.

Sequence of Receptor tyrosine-protein kinase erbB-2 (Homo sapiens) (P04626 whole entry, looked up): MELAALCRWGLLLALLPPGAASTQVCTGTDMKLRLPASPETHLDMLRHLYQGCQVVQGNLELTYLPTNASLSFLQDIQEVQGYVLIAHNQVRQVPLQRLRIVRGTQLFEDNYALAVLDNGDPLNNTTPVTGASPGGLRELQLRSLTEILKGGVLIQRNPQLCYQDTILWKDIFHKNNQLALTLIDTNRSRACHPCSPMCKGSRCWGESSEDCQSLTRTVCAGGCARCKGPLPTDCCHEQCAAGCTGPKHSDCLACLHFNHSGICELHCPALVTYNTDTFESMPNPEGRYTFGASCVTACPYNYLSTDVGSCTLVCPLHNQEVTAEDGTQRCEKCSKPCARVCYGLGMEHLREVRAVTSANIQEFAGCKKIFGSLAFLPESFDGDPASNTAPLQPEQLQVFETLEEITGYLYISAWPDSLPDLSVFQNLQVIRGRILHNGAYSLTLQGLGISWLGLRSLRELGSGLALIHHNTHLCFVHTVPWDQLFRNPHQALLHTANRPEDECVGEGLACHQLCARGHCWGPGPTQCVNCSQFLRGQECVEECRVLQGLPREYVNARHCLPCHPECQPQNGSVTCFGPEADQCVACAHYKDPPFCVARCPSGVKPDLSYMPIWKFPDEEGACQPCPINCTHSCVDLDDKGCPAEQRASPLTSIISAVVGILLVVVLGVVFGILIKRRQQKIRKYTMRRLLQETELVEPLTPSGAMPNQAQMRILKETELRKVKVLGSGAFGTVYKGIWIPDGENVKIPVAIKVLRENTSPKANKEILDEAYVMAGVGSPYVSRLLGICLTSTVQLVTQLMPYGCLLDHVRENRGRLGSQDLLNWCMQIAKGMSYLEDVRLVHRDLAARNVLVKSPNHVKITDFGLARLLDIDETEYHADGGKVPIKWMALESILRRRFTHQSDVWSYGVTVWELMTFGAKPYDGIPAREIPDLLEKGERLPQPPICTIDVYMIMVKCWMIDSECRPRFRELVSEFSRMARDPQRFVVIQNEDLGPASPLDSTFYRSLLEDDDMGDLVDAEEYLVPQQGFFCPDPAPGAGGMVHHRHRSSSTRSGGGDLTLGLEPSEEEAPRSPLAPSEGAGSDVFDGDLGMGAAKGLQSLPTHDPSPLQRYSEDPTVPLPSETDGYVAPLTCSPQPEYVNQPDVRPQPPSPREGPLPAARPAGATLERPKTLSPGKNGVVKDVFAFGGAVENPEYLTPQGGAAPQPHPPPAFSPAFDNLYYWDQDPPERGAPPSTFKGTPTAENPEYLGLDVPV

As to `Cn1nc(C(=O)Nc2cccc(C(F)(F)F)c2)ccc1=O`, the viability in assay [1] was 95.5%; in assay [3], 95.5% (inactive); in assay [4] it was 107% (inactive); in assay [5], 91.5% (inactive); in assay [6] (setting [9]), 84.7%; in assay [6] (setting [10]), 91.5%. In addition, the Her2 level in assay [2] is 92% (inactive). Moreover, the differential viability (reversal) in assay [6] (H69AR cells + 2 uM doxorubicin) is 6.87% (inactive). The inhibition in assay [7] was -3.29% (inactive); in assay [8], 1.45% (inactive).
With `COc1ccc(-n2nnc3c(=O)n(C/C=C/c4ccccc4)cnc32)cc1`, the viability in assay [1] is 116%; in assay [3] it was 116% (inactive); in assay [4], 105% (inactive); in assay [5], 86.1% (inactive); in assay [6] (setting [9]) it was 77.1%; in assay [6] (setting [10]), 86.1%. The Her2 level in assay [2] was 100% (inactive). Also, the differential viability (reversal) in assay [6] (H69AR cells + 2 uM doxorubicin) was 8.94% (inactive). The inhibition in assay [7] is -6.62% (inactive); in assay [8], 1.33% (inactive).
As to `CC1CCCCC1NC(=O)CN1CCN(Cc2ccccc2Cl)C1=O` (stereo not given), the viability in assay [1] is 102%; in assay [3] it was 102% (inactive); in assay [4] it was 90.9% (inactive); in assay [5], 80.4% (inactive); in assay [6] (setting [9]), 68.5%; in assay [6] (setting [10]), 80.4%. For the same compound, the Her2 level in assay [2] is 97% (inactive). In assay [6] (H69AR cells + 2 uM doxorubicin), the differential viability (reversal) was 11.9% (inactive). In addition, the inhibition in assay [7] was -4.68% (inactive); in assay [8], -7.67% (inactive).
For the compound `CCc1ccc(CN(C)CCc2ccccn2)cc1`, the viability is 108% in assay [1]; 108% (inactive) in assay [3]; 106% (inactive) in assay [4]; 102% (inactive) in assay [5]; 85.8% in assay [6] (setting [9]); 102% in assay [6] (setting [10]). For the same compound, the Her2 level in assay [2] is 86% (inactive). The differential viability (reversal) in assay [6] (H69AR cells + 2 uM doxorubicin) is 16.7% (inactive). The inhibition in assay [7] is -5.62% (inactive); in assay [8], -3.02% (inactive).
On to `O=C1CN(C(=O)COC(=O)c2ccccc2NC(=O)c2ccco2)c2ccccc2N1`, for which the viability in assay [1] was 94%; in assay [3], 94% (inactive); in assay [4], 97.3% (inactive); in assay [5], 83.6% (inactive); in assay [6] (setting [9]), 97.6%; in assay [6] (setting [10]), 83.6%. Besides, the Her2 level in assay [2] is 106% (inactive). The differential viability (reversal) in assay [6] (H69AR cells + 2 uM doxorubicin) is -14.1% (inactive). Further, the inhibition is -5.95% (inactive) in assay [7] and -0.49% (inactive) in assay [8].
Take `COc1cc(OC)c(C(=O)Nc2ncn[nH]2)cc1OC`: the viability was 102% in assay [1]; 102% (inactive) in assay [3]; 95.4% (inactive) in assay [4]; 95% (inactive) in assay [5]; 101% in assay [6] (setting [9]); 95% in assay [6] (setting [10]). Also, the Her2 level in assay [2] was 122% (inactive). The differential viability (reversal) in assay [6] (H69AR cells + 2 uM doxorubicin) is -6.38% (inactive). Besides, the inhibition in assay [7] is 1.97% (inactive); in assay [8], -6.72% (inactive).
With `CCOC(=O)c1ccc(NC(=O)CSc2ncccn2)cc1`, the viability is 104% in assay [1]; 104% (inactive) in assay [3]; 85.9% (inactive) in assay [4]; 96.9% (inactive) in assay [5]; 94.5% in assay [6] (setting [9]); 96.9% in assay [6] (setting [10]). The Her2 level in assay [2] was 112% (inactive). Also, the differential viability (reversal) in assay [6] (H69AR cells + 2 uM doxorubicin) is 2.45% (inactive). The inhibition in assay [7] is -0.53% (inactive); in assay [8] it was 4.26% (inactive).
In the case of `O=C(NCc1ccco1)c1cccn2c(=O)c3sccc3nc12`, the viability in assay [1] is 104%; in assay [3] it was 104% (inactive); in assay [4], 82.5% (inactive); in assay [5] it was 58.4% (inactive); in assay [6] (setting [9]), 82.4%; in assay [6] (setting [10]) it was 58.4%. Moreover, in assay [2], the Her2 level is 74.5% (inactive). In addition, in assay [6] (H69AR cells + 2 uM doxorubicin), the differential viability (reversal) was -24% (inactive). For the same compound, the values for the inhibition in assay [7] and in assay [8] were -1.2% (inactive) and -7.87% (inactive), respectively.
Turning to `COc1cccc(OC)c1C(=O)N1CCN(S(=O)(=O)c2ccccc2)CC1`, the viability in assay [1] was 79.5%; in assay [3], 79.5% (inactive); in assay [4], 82.9% (inactive); in assay [5], 97.2% (inactive); in assay [6] (setting [9]), 82.1%; in assay [6] (setting [10]), 97.2%. Moreover, the Her2 level in assay [2] is 82.5% (inactive). In addition, in assay [6] (H69AR cells + 2 uM doxorubicin), the differential viability (reversal) was 15.2% (inactive). Moreover, the figures for the inhibition in assay [7] and in assay [8] were -3.42% (inactive) and -2% (inactive), respectively.
As to `O=C(CCn1c(=O)sc2ccccc21)Nc1nccs1`, the viability in assay [1] was 98.5%; in assay [3] it was 98.5% (inactive); in assay [4], 115% (inactive); in assay [5], 108% (inactive); in assay [6] (setting [9]), 91.5%; in assay [6] (setting [10]), 108%. In assay [2], the Her2 level was 97% (inactive). In assay [6] (H69AR cells + 2 uM doxorubicin), the differential viability (reversal) was 16.8% (inactive). The inhibition was -2.6% (inactive) in assay [7] and -0.95% (inactive) in assay [8].
On to `COC(=O)c1ccc(N2C(=O)CC(N3CCN(C(=O)c4ccco4)CC3)C2=O)cc1` (stereo not given), for which the viability in assay [1] is 86%; in assay [3], 86% (inactive); in assay [4], 85.9% (inactive); in assay [5], 89.5% (inactive); in assay [6] (setting [9]) it was 93.7%; in assay [6] (setting [10]) it was 89.5%. Also, in assay [2], the Her2 level is 89.5% (inactive). In addition, the differential viability (reversal) in assay [6] (H69AR cells + 2 uM doxorubicin) is -4.23% (inactive). The inhibition was -3.73% (inactive) in assay [7] and -2.95% (inactive) in assay [8].
Take `COc1cccc(NC(=O)Cc2nnc(SCC(=O)c3ccccc3)n2C)c1`: the viability is 92% in assay [1]; 92% (inactive) in assay [3]; 85% (inactive) in assay [4]; 68.1% (inactive) in assay [5]; 59.4% in assay [6] (setting [9]); 68.1% in assay [6] (setting [10]). Also, the Her2 level in assay [2] is 83.5% (inactive). Also, in assay [6] (H69AR cells + 2 uM doxorubicin), the differential viability (reversal) is 8.65% (inactive). Besides, the inhibition in assay [7] was -2.24% (inactive); in assay [8], -3.49% (inactive).
`COc1ccc(C(=O)N(CCCO)Cc2cc3c(C)ccc(C)c3[nH]c2=O)cc1OC`: the viability in assay [1] is 90.5%; in assay [3], 90.5% (inactive); in assay [4], 113% (inactive); in assay [5], 95.1% (inactive); in assay [6] (setting [9]), 82.9%; in assay [6] (setting [10]), 95.1%. Besides, the Her2 level in assay [2] was 95% (inactive). In addition, in assay [6] (H69AR cells + 2 uM doxorubicin), the differential viability (reversal) was 12.2% (inactive). The inhibition was -5.06% (inactive) in assay [7] and 2.46% (inactive) in assay [8].
On to `COc1ccc(C2=Nn3c(nnc3-c3ccccc3)SC2)cc1OC`, for which the viability in assay [1] was 124%; in assay [3] it was 124% (inactive); in assay [4], 78.1% (inactive); in assay [5], 81.7% (inactive); in assay [6] (setting [9]) it was 79.3%; in assay [6] (setting [10]), 81.7%. In addition, in assay [2], the Her2 level is 101% (inactive). For the same compound, the differential viability (reversal) in assay [6] (H69AR cells + 2 uM doxorubicin) is 2.4% (inactive). The results for the inhibition in assay [7] and in assay [8] were -4.47% (inactive) and 5.65% (inactive), respectively.
With `Cc1noc(C)c1COC(=O)c1ccccc1Oc1ccccc1`, the viability in assay [1] was 91%; in assay [3], 91% (inactive); in assay [4], 79.1% (inactive); in assay [5], 96.5% (inactive); in assay [6] (setting [9]), 69.8%; in assay [6] (setting [10]), 96.5%. Moreover, the Her2 level in assay [2] is 106% (inactive). For the same compound, in assay [6] (H69AR cells + 2 uM doxorubicin), the differential viability (reversal) was 26.8% (inactive). For the same compound, the inhibition in assay [7] is -3.25% (inactive); in assay [8], -5.56% (inactive).

These data come from PubChem BioAssay.
